# Experimental data from different studies.
# Each line is one published result; the experiments were not run side by side.
# Target: Mitogen-activated protein kinase 11 (MAPK11, Homo sapiens, UniProt Q15759)
Compound,read-out,action,method,tested at,measurement,value
CC(C)(C)c1nc2c(s1)c1nc(N)ncc1c1ccc(NS(=O)(=O)c3c(F)cccc3F)c(F)c12,enzyme activity,inhibitor,radiometric,1 µM,remaining activity,101%
O=C(NS(=O)(=O)c1ccc(NCC2CCOCC2)c([N+](=O)[O-])c1)c1ccc(N2CCN(Cc3ccc(C(F)(F)F)cc3-c3ccc(Cl)cc3)CC2)cc1Oc1cnc2[nH]ccc2c1,cell-free assay,,competition with immobilised ligand,1 µM,remaining binding,78%
N#CCCc1ccc2c(c1)-c1[nH]c3ccc([N+](=O)[O-])cc3c1CC(=O)N2,cell-free assay,,,0.5 µM,remaining signal,101%
COc1ccc2c(O[C@@H]3C[C@H]4C(=O)N[C@]5(C(=O)O)CC5/C=C\CCCCC[C@H](NC(=O)OC5CCCC5)C(=O)N4C3)cc(-c3csc(NC(=O)C(C)C)n3)nc2c1C (stereo partly drawn),cell-free assay,,competition with immobilised ligand,1 µM,remaining binding,100%
Cc1ccc(C(=O)Nc2ccc(CN3CCN(C)CC3)c(C(F)(F)F)c2)cc1C#Cc1cnc2cccnn12,enzyme activity,inhibitor,,23.5 nM,remaining activity,63%
Cc1cc(NC(=O)c2cccc3cc(-c4cccc5[nH]nc(N)c45)ccc23)ccc1F,enzyme activity,inhibitor,,0.1 µM,activity vs control,69%
O=C(N1CCS(=O)(=O)CC1)N1C[C@H](c2ccc(OC(F)(F)F)cc2)C[C@H](c2nc(C3CC3)no2)C1,cell-free assay,,competition with immobilised ligand,1 µM,remaining binding,100%
COc1cc(Cl)c(C(=O)N[C@@H](CN[C@H]2CC[C@@H](N)CC2)Cc2ccc(C#N)cc2)cc1-c1ccc(CN[C@H](C)c2ccc(C)cc2)o1,enzyme activity,inhibitor,,1 µM,remaining activity,92%
CNC(=O)c1cc(Oc2ccc(NC(=O)Nc3ccc(Cl)c(C(F)(F)F)c3)cc2)ccn1,cell-free assay,,,0.5 µM,remaining signal,46.9%
Cc1sc(C(=O)NC2COC2)cc1-n1cc(NC(=O)Nc2c(F)cccc2Cl)cn1,enzyme activity,inhibitor,,10 µM,remaining activity,94.3%
COc1cc(Nc2cnc(C#N)c(O[C@H](C)CN(C)C)n2)ncc1-c1cnn(C)c1,enzyme activity,inhibitor,radiometric,1 µM,remaining activity,96%
Cn1c2c(c3ccc(Cl)c(Cl)c31)C(C#N)C1(CCOCC1)NC2=O (stereo not drawn),thermal stability,,DSF,10 µM,ΔTm,0.4 °C
FC(F)c1nc2ccccc2n1-c1nc(N2CCOCC2)nc(N2CCOCC2)n1,enzyme activity,inhibitor,,10 µM,remaining activity,95%
O=C(Nc1cnn(-c2csc(C(=O)NC3COC3)c2)c1)Nc1c(F)cccc1Cl,enzyme activity,inhibitor,,5 µM,remaining activity,91.7%
COc1cccc2c(NCc3ccccc3)nc(-n3c(N)nc4ccccc43)nc12,target engagement in cells,inhibitor,chemoproteomics,20 mM,inhibition,-9.6%
CN([C@@H]1CCc2c(CC(=O)O)c3ccccc3n2C1)S(=O)(=O)c1ccc(F)cc1,cell-free assay,,competition with immobilised ligand,1 µM,remaining binding,88%
CC(C)(O)[C@H]1CC[C@H](Nc2ccc3ncc(-c4cccc(C(F)(F)F)c4)n3n2)CC1,enzyme activity,inhibitor,,1 µM,remaining activity,103%
CCN1CCC2(CC1)NC(=O)c1c(c3ccc(Cl)c(Cl)c3n1C)C2C#N (racemic),thermal stability,,DSF,10 µM,ΔTm,-0.3 °C
O=C1NC(=O)c2cc(Nc3ccc(F)cc3)c(Nc3ccc(F)cc3)cc21,cell-free assay,,,0.5 µM,remaining signal,94.6%
N#CC1c2c([nH]c3c(Cl)c(Cl)ccc23)C(=O)NC12CCCCC2 (racemic),thermal stability,,DSF,10 µM,ΔTm,-0.1 °C
CC(C)(O)c1cncc(-c2nc3ccc(F)cc3n2C2CC2)c1,cell-free assay,,competition with immobilised ligand,1 µM,remaining binding,100%
CC(C)(C)C(=O)c1sc(NC2CCCCC2)nc1N,enzyme activity,inhibitor,,10 µM,remaining activity,82%
O=C1NC(c2ccccn2)Sc2ccccc21 (stereo not drawn),cell-free assay,,competition with immobilised ligand,1 µM,remaining binding,100%
Nc1ncnc2occ(-c3ccc(NC(=O)Nc4cc(C(F)(F)F)ccc4F)cc3)c12,cell-free assay,inhibitor,,20 µM,remaining signal,0%
CCC1(CC)NC(=O)c2c(c3ccc(Cl)c(Cl)c3n2C)C1C#N (stereo not drawn),thermal stability,,DSF,10 µM,ΔTm,0.1 °C
Cc1cc(-n2nc(Cc3cc(F)cc(C(F)(F)F)c3)nc2C)ccc1C(N)=O,cell-free assay,,competition with immobilised ligand,1 µM,remaining binding,90%
CNCc1ccc(-c2cc(-c3nc(-c4ccc(S(=O)(=O)C(C)C)cc4)cnc3N)on2)cc1,enzyme activity,inhibitor,,2 µM,inhibition,11%
CCN(CC)c1ccc(C2=NNC(=O)CC2C)cc1[N+](=O)[O-] (stereo not drawn),enzyme activity,inhibitor,,10 µM,remaining activity,97%
Cn1c2c(c3ccc(Cl)c(Cl)c31)C(C#N)C1(CCCCC1)NC2=O (racemic),thermal stability,,DSF,10 µM,ΔTm,0.1 °C
COc1cc(/C=C/C(=O)CC(=O)/C=C/c2ccc(O)c(OC)c2)ccc1O,enzyme activity,inhibitor,,1 µM,activity vs control,101%
COc1cc2ncnc(Nc3ccc(Oc4ccccc4)cc3C)c2cc1OC,enzyme activity,inhibitor,,1 µM,inhibition,5%
O=C(NCCCC1CCCCC1)c1ccc(CNC(=O)c2cnn(-c3ccccc3)c2C(F)(F)F)cc1,cell-free assay,,competition with immobilised ligand,0.1 µM,remaining binding,100%
CN(c1ncccc1CNc1nc(Nc2ccc3c(c2)CC(=O)N3)ncc1C(F)(F)F)S(C)(=O)=O,enzyme activity,inhibitor,,1 µM,inhibition,7.8%
Cc1cnc(NC2CCOCC2)nc1-n1cnc(C(=O)NC(CN)c2cc(F)cc(Cl)c2)c1 (stereo not drawn),enzyme activity,inhibitor,radiometric,1 µM,remaining activity,78%
O=C(CSc1nc2nccnc2c(=O)n1CCc1ccccc1)Nc1nccs1,enzyme activity,inhibitor,,10 µM,inhibition,5%
CCN(CC)CCNC(=O)c1c(C)[nH]c(/C=C2\C(=O)Nc3ccc(F)cc32)c1C,enzyme activity,inhibitor,,0.3 µM,inhibition,-5%
Oc1cccc(-c2nc(N3CCOCC3)c3oc4ncccc4c3n2)c1,cell-free assay,,,0.5 µM,remaining signal,103%
CN1CCC2(CC1)NC(=O)c1c(c3ccc(Cl)c(Cl)c3n1C)C2C#N (racemic),thermal stability,,DSF,10 µM,ΔTm,0.4 °C
Cc1ccc(Nc2nccc(N(C)c3ccc4c(C)n(C)nc4c3)n2)cc1S(N)(=O)=O,enzyme activity,inhibitor,,10 µM,inhibition,64%
